The text below walks through data of ChEMBL document CHEMBL1133685, “Synthesis of new 2,6-prolylxylidide analogues of tocainide as stereoselective blockers of voltage-gated Na(+) channels with increased potency and improved use-dependent activity” (J Med Chem, 2000).

The nature of assay [1]: Half maximal concentration for producing a phasic block in skeletal muscle fibers (cumulative sodium current reduction at 10 Hz stimulations frequency). The format is functional, tissue-based, Muscle tissue. The procedure, abridged:
(§1)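 Four-pool grease-gap voltage clamp on single skeletal muscle fibers; the central pool held external solution (mM: NaCl 77, choline Cl 38, CaCl2 1.8, KCl 2.5, Na2HPO4 2.15, NaH2PO4 0.85) with drug added. Recordings at 10 °C after 10 min equilibration, holding potential -100 mV, 10-ms test pulses to -20 mV. IC50 for I_Namax block came from a logistic fit of concentration-response data, 3-7 fibers per point, mean ± SEM.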

The nature of assay [2]: In vitro potential anti-myotonic activity as potency in phasic block in relation to tocainide (tocainide = 1). Format: functional. The procedure, abridged:
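Phasic block was measured at 10 Hz by voltage clamp of skeletal muscle fiber Na+ current at 10 °C, holding potential -100 mV, pulses to -20 mV. The IC50 came from a logistic concentration-response fit, and potency was expressed relative to tocainide (tocainide = 1).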

Assay [3] is described as follows: Ratio of IC50 tonic block to IC50 phasic block. The format is functional.
The nature of assay [4]: Half maximal concentration for producing a tonic block in skeletal muscle fibers (block of sodium channel at resting conditions evaluated during infrequent depolarizing pulses). Format: functional, tissue-based, Muscle tissue. The procedure, abridged:
as §1

A value given as a limit tells only on which side of the number the result lay.

As to `Cc1cccc(C)c1N(C)C(=O)[C@H]1CCCN1`, the results for the IC50 in assay [1] and in assay [4] were 217 µM and 340 µM, respectively. Besides, the Activity in assay [2] stood at 1. In addition, the Ratio in assay [3] was determined as 1.6.

Turning to `Cc1cccc(C)c1NC(=O)[C@@H]1CCCN1`, the IC50 in assay [1] came out at 44 µM; in assay [4], 230 µM. The same compound returned an Activity in assay [2] of 5. In addition, the Ratio in assay [3] was determined as 5.2.

In the case of `Cc1cccc(C)c1NC(=O)[C@H](C)N` [S-TOCAINIDE], the IC50 in assay [1] was 220 µM; in assay [4], 520 µM. The Activity in assay [2] was 1. Moreover, the Ratio in assay [3] amounted to 2.4.

Take `Cc1cccc(C)c1NC(=O)[C@@H]1CCCN1C`: the concentration for half-maximal inhibition (IC50) in assay [1] was found to be 28 µM; in assay [4], 106 µM. This compound showed an Activity in assay [2] of 8. The Ratio in assay [3] was 3.4.

On to `Cc1cccc(C)c1NC(=O)[C@H]1CCCN1C`, for which the IC50 in assay [1] was 100 µM; in assay [4], 300 µM. The compound also displayed an Activity in assay [2] of 2.7. In addition, the Ratio in assay [3] came to 3.

In the case of `Cc1cccc(C)c1N(C)C(=O)[C@@H]1CCCN1`, the IC50 in assay [1] came to 67 µM; in assay [4], 104 µM. In addition, in assay [2], the Activity worked out at 3. Moreover, in assay [3], the Ratio came out at 1.5.

For `Cc1cccc(C)c1NC(=O)[C@@H](C)N` [(R)-TOCAINIDE], the IC50 in assay [1] is 270 µM; in assay [4], 580 µM. Also, the Activity in assay [2] came to 1. Also, the Ratio in assay [3] is 2.1.

In the case of `Cc1cccc(C)c1N(C)C(=O)[C@H]1CCCN1C`, the IC50 is 440 µM in assay [1] and above 500 µM in assay [4]. In assay [2], this compound showed an Activity of 0.6. For the same compound, the Ratio in assay [3] is above 1.1.

For the compound `Cc1cccc(C)c1NC(=O)[C@H]1CCCN1`, the IC50 in assay [1] worked out at 13 µM; in assay [4] it was 110 µM. Besides, in assay [2], the Activity stood at 21. In addition, in assay [3], the Ratio was determined as 8.5.

With `Cc1cccc(C)c1N(C)C(=O)[C@@H]1CCCN1C`, the IC50 in assay [1] is 198 µM; in assay [4], 286 µM. In assay [2], this compound registered an Activity of 1.1. The Ratio in assay [3] stood at 1.4.

One may read the IC50 as the concentration that gives 50% inhibition. A lower IC50 goes with higher potency.
